Source: ChEMBL document CHEMBL2157923, “1,3-Azoles from ortho-naphthoquinones: synthesis of aryl substituted imidazoles and oxazoles and their potent activity against Mycobacterium tuberculosis” (Bioorg Med Chem, 2012)
Values after ≈ are worked out from the molar mass of the structure shown. Active and inactive are the calls of the source. The rule behind the calls is not given here.

Experiments:
[1] = system: Mycobacterium tuberculosis; experiment: Antimycobacterial activity against pan-susceptible Mycobacterium tuberculosis H37Rv ATCC 27294 after 7 days by resazurin microtitre assay; format: functional
How it was run: (§1)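 REMA MIC. Strains kept on Ogawa-Kudoh medium 14 days at 37 °C. Suspension vortexed and adjusted to McFarland tube 1 (3.2 × 10^6 cfu/mL), then diluted 1:20 in Middlebrook 7H9 with 10% OADC and glycerol. Compounds tested from 100 ug/mL down to 0.19 ug/mL. Incubated 7 days at 37 °C, resazurin added, 2 more days at 37 °C; colour change read.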

[2] = system: PBMC; experiment: Cytotoxicity against human PBMC after 72 hrs by alamar blue assay; format: cell-based
How it was run: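 Alamar Blue assay on human PBMC. Compounds at 0.048 to 25 µg/mL in DMSO (0.1%) added after 24 h and exposed 72 h. Resazurin added 24 h before the end. Absorbance read at 570 and 595 nm, medium blank subtracted, and % reduced computed with correction factor R0. Effect expressed as percentage of control.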

[3] = system: Mycobacterium tuberculosis; experiment: Antimycobacterial activity against pan-susceptible Mycobacterium tuberculosis H37Rv; format: functional; how it was run: as §1

Row | SMILES | MIC ([1]; H37Rv ATCC 27294, 168 h) | IC50 [2] | also measured
1 | CC1(C)CCc2c(c3ccccc3c3nc(-c4ccccc4Br)[nH]c23)O1 | 7.6 µM (≈ 3.1 µg/mL) | > 25 µg/mL | –
2 | CC1(C)CCc2c(c3ccccc3c3nc(-c4ccc(Cl)cc4)[nH]c23)O1 | 34.4 µM (≈ 12.5 µg/mL) | > 25 µg/mL | –
3 | CC1(C)CCc2c(c3ccccc3c3nc(-c4cccc(C#N)c4)[nH]c23)O1 | – | > 25 µg/mL | MIC [1]: inactive
4 | CC1CC2=C(O1)c1ccccc1C(=O)C2=O (stereo not drawn) | 14.5 µM (≈ 3.11 µg/mL) | – | –
5 | CC1(C)CCc2c(c3ccccc3c3nc(-c4cccc(C(F)(F)F)c4)[nH]c23)O1 | 4 µM (≈ 1.59 µg/mL) | – | –
6 | CC1(C)CCc2c(c3ccccc3c3nc(-c4ccccc4)[nH]c23)O1 | > 304 µM | > 25 µg/mL | –
7 | Cc1ccc(-c2nc3c(o2)c2c(c4ccccc43)OC(C)(C)C2)cc1 | > 304 µM | – | –
8 | CC1(C)CCc2c(c3ccccc3c3nc(-c4ccc(F)cc4)[nH]c23)O1 | 72.2 µM (≈ 25 µg/mL) | > 25 µg/mL | –
9 | CC1(C)CCc2c(c3ccccc3c3nc(-c4cccnc4)[nH]c23)O1 | – | – | MIC [1]: inactive
10 | CC1(C)CCc2c(c3ccccc3c3nc(-c4cccc(C#N)c4)oc23)O1 | 35.2 µM (≈ 12.5 µg/mL) | – | –
11 | CC1(C)CCc2c(c3ccccc3c3nc(-c4ccc(C(F)(F)F)cc4)[nH]c23)O1 | – | – | MIC [1]: inactive
12 | CC1(C)CCc2c(c3ccccc3c3nc(-c4cnc5ccccc5c4)[nH]c23)O1 | – | – | MIC [1]: inactive
13 | CC1(C)Cc2c(c3ccccc3c3nc(-c4ccccc4)[nH]c23)O1 | > 318 µM | > 25 µg/mL | –
14 | CC1(C)CCc2c(c3ccccc3c3nc(-c4ccc([N+](=O)[O-])cc4)[nH]c23)O1 | 268 µM (≈ 100 µg/mL) | – | –
15 | CC1(C)CCc2c(c3ccccc3c3nc(-c4cc5ccccc5cn4)[nH]c23)O1 | 16.4 µM (≈ 6.22 µg/mL) | > 25 µg/mL | –
16 | COc1ccccc1-c1nc2c([nH]1)c1c(c3ccccc32)OC(C)(C)CC1 | 17.4 µM (≈ 6.24 µg/mL) | – | –
17 | CC1(C)CCc2c(c3ccccc3c3nc(-c4cccc([N+](=O)[O-])c4)[nH]c23)O1 | – | > 25 µg/mL | MIC [1]: inactive
18 | CC1(C)CCc2c(c3ccccc3c3nc(-c4cccc(Br)c4)[nH]c23)O1 | 15.3 µM (≈ 6.23 µg/mL) | > 25 µg/mL | –

Row | SMILES | MIC ([1]; H37Rv ATCC 27294, 168 h) | IC50 [2] | also measured
19 | C=CCC1=C(O)C(=O)c2ccccc2C1=O | 467 µM (≈ 100 µg/mL) | – | –
20 | CC1(C)CCc2c(c3ccccc3c3nc(-c4ccc(Br)cc4)[nH]c23)O1 | – | > 25 µg/mL | MIC [1]: inactive
21 | NNC(=O)c1ccncc1 [ISONIAZID] | ≤ 0.4 µM | – | –
22 | CC1(C)Cc2c(c3ccccc3c3nc(-c4ccc([N+](=O)[O-])cc4)oc23)O1 | > 278 µM | – | –
23 | CC1(C)CCc2c(c3ccccc3c3nc(-c4ccccc4[N+](=O)[O-])[nH]c23)O1 | 268 µM (≈ 100 µg/mL) | > 25 µg/mL | –
24 | CC(C)CCc1c2[nH]c3ccccc3nc-2c2c(c1=O)CCCC2 | – | – | MIC [3]: ≤ 3 µg/mL
25 | CC1(C)CCc2c(c3ccccc3c3nc(-c4ccccc4C(F)(F)F)[nH]c23)O1 | 4 µM (≈ 1.59 µg/mL) | – | –
26 | CC1(C)CCc2c(c3ccccc3c3nc(-c4ccccc4C#N)oc23)O1 | 35.2 µM (≈ 12.5 µg/mL) | – | –
27 | CC1(C)CCc2c(c3ccccc3c3nc(-c4ccccn4)[nH]c23)O1 | 75.9 µM (≈ 25 µg/mL) | – | –
28 | CC1(C)CCc2c(c3ccccc3c3nc(-c4ccc(C#N)cc4)oc23)O1 | 17.6 µM (≈ 6.24 µg/mL) | – | –
29 | CO[C@H]1/C=C/O[C@@]2(C)Oc3c(C)c(O)c4c(O)c(c(/C=N/N5CCN(C)CC5)c(O)c4c3C2=O)NC(=O)/C(C)=C\C=C\[C@H](C)[C@H](O)[C@@H](C)[C@@H](O)[C@@H](C)[C@H](OC(C)=O)[C@@H]1C [RIFAMPIN] | ≤ 0.1 µM | – | –
30 | Cc1ccc(-c2nc3c([nH]2)c2c(c4ccccc43)OC(C)(C)C2)cc1 | > 304 µM | – | –
31 | CC1(C)CCc2c(c3ccccc3c3nc(-c4ccc(C#N)cc4)[nH]c23)O1 | – | > 25 µg/mL | MIC [1]: inactive
32 | CC1Cc2c(c3ccccc3c3nc(-c4ccc([N+](=O)[O-])cc4)oc23)O1 (stereo not drawn) | > 289 µM | – | –
33 | Cc1ccccc1-c1nc2c([nH]1)c1c(c3ccccc32)OC(C)(C)CC1 | 9 µM (≈ 3.08 µg/mL) | – | –
34 | CC1(C)CCc2c(c3ccccc3c3nc(-c4cccc(F)c4)[nH]c23)O1 | 9 µM (≈ 3.12 µg/mL) | > 25 µg/mL | –
35 | C=CCC1Cc2c(c3ccccc3c3nc4ccccc4nc23)OC1(C)C (stereo not drawn) | – | – | MIC [3]: 0.78 µg/mL (≈ 2.2 µM)
